Screens: PubChem, several laboratories
This is a sample that favours compounds with a hit; in the whole collection about 5.4% have one here.
Cav3 T inh: inhibitors of human Cav3.2 T-type calcium channel; B-score at 10 µM; actives 4% (n = 100,000); AID 449739; Cav3.2-expressing cells, Fluo-4 calcium fluorescence FDSS; hits give low values; O95180;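 active = single-dose well whose peak fluorescence ratio is a statistical outlier from its plate by either plate-standardised score or position-corrected B-score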
DAT uptake mod: changed human dopamine transporter uptake under cocaine IC80; Q01959; LLC-PK1 hDAT cells, [14C]-dopamine uptake with cocaine IC80; actives deviate in either direction; B-score at 10 µM; actives 1.3% (n = 110,000); AID 449768;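 active = Z score or B-score, a plate-position-corrected score, falls beyond the plate's 99.7% confidence bounds, in either direction; inactive = both scores lie inside the 99.7% bounds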;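 also: scored against the spread of the other compound wells on the same plate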
Rev-RRE block: disrupts HIV-1 Rev binding to RRE RNA | P05866 | Rev peptide-RRE RNA binding, FRET | inhibition, % at 8 µM | actives 0.79% (n = 97,000);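 active = inhibition above the screen-wide mean plus 3 SD, cut at about 35% in these data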;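 also: 0% = median DMSO wells and 100% = median Neomycin B control wells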
Target sequence (P05866 whole entry, looked up): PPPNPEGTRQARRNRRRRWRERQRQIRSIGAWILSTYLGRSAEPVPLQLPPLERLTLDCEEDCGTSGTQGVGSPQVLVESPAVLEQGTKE
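Assay system: labelled RRE RNA duplex and labelled Rev peptide / Medium: HEPES pH 7.5 salt buffer with EDTA / Reagent: labelled Rev peptide / Schedule: 5 + 15 min at 25 °C / Signal: FRET, excitation 480 nm, emission 540 nm donor and 671 nm acceptor / Benchmarks: DMSO and neomycin B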
EphB4 antag: blocks human EphB4 binding to ephrin-B2; P54760; AID 720; actives 0.15% (n = 97,000); EphB4 LBD / TNYL-RAW-Alexa532 peptide, fluorescence polarization; inhibition, % at 7 µM;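 active = inhibition above the screen-wide mean inhibition plus 3 SD, cut at about 15% in these data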;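 also: 0% = DMSO wells and 100% = excess unlabeled TNYL-RAW peptide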
Active calls of the source: *.

Results for CN(CC(=O)NCc1ccncc1)S(=O)(=O)c1ccc(F)cc1 ?
Cav3 T inh: 1.6; DAT uptake mod: -0.43; Rev-RRE block: 0; EphB4 antag: 0

What do the screens show for `CCNC(=O)OCC(CC)NC(=O)OCC(C)C` (stereo unspecified)?
Cav3 T inh: 0.67; DAT uptake mod: 0.24; Rev-RRE block: -2; EphB4 antag: -2

Results for CCCCn1c(N(CCOC(C)=O)C(C)=O)nc2ccccc21 ?
DAT uptake mod: -0.0017; Rev-RRE block: 9; EphB4 antag: -3

How did CCOC(=O)C1=C(C)OC(N)=C(C#N)C1c1c(C)nn(-c2ccccc2)c1Cl (stereo unspecified) do in these assays?
Cav3 T inh: -9.2*; DAT uptake mod: -7.4*

Results for O=C(CSc1nnc(-c2ccccc2Br)o1)N1CCc2ccccc2C1 ?
Cav3 T inh: -1.3; DAT uptake mod: 2.9*

Results for O=C(c1ccccc1NS(=O)(=O)c1ccc2c(c1)OCCO2)N1CCOCC1 ?
Cav3 T inh: 2.6; DAT uptake mod: -0.18; Rev-RRE block: 1; EphB4 antag: -7

How did COC(=O)c1ccc(NC(=S)N2CCN(Cc3cccc(C)c3)CC2)cc1 do in these assays?
Cav3 T inh: -4.4*; DAT uptake mod: 1.3; Rev-RRE block: -4; EphB4 antag: 4

How did Cc1ccc(NC(=O)CCC(=O)OCC(=O)c2ccc(Oc3ccc([N+](=O)[O-])cc3)cc2)c(C)c1 do in these assays?
Cav3 T inh: 0.0098; DAT uptake mod: 0.76; Rev-RRE block: 5; EphB4 antag: -4

What do the screens show for `CCCSc1nc(N)nc(-c2cccs2)c1C#N`?
DAT uptake mod: 0.45; Rev-RRE block: 14; EphB4 antag: 2

Results for COc1ccc(CN(CC(=O)NCC2CCCO2)C(=O)CNS(=O)(=O)c2ccc(C)cc2)cc1 (stereo unspecified) ?
Cav3 T inh: -0.23; DAT uptake mod: -0.36; Rev-RRE block: 3; EphB4 antag: -3

What do the screens show for `CC(C)C[C@H](NC(=O)c1[nH]cnc1C(=O)N[C@@H](C)C(=O)OC(C)(C)C)C(=O)OC(C)(C)C`?
Cav3 T inh: 0.00045; DAT uptake mod: 1.3

How did C=CCSc1nc(NC)c2sccc2n1 do in these assays?
DAT uptake mod: 0.0064; Rev-RRE block: 3; EphB4 antag: 1

Results for O=C(CN1C(=O)c2ccccc2S1(=O)=O)c1ccccc1 ?
Cav3 T inh: 0.079; DAT uptake mod: 0.69; Rev-RRE block: 11; EphB4 antag: -3

How did O=C(COC(=O)C12CC3CC(CC(C3)C1)C2)Nc1ccc(OC(F)F)cc1 do in these assays?
Cav3 T inh: -6.2*; DAT uptake mod: 0.16; Rev-RRE block: 16; EphB4 antag: -1

What do the screens show for `Cc1ccc(Cl)cc1NC(=O)CC(O)(C(F)(F)F)C(F)(F)F`?
Cav3 T inh: -2.7*; DAT uptake mod: -2.4; Rev-RRE block: 10; EphB4 antag: 5

Results for c1ccc(-c2noc(CSc3nnc(Cc4cccs4)n3-c3ccccc3)n2)cc1 ?
Cav3 T inh: -4.7*; DAT uptake mod: 1.9; Rev-RRE block: 7; EphB4 antag: -2

Results for O=C(O)C(Cc1ccccc1)N1C(=O)/C(=C/c2cccc3ccccc23)SC1=S (stereo unspecified) ?
Cav3 T inh: -3; DAT uptake mod: -2.7*; Rev-RRE block: 3; EphB4 antag: -7

Results for CCOC(=O)N1CCC(NC(=O)c2ccc3snnc3c2)CC1 ?
Cav3 T inh: 0.29; DAT uptake mod: 2.8*

How did Cc1ccccc1NS(=O)(=O)c1ccc(OCC(=O)N2CCCCC2)cc1 do in these assays?
Cav3 T inh: 0.92; DAT uptake mod: 1.5; Rev-RRE block: 6; EphB4 antag: 4

How did COc1ccc(Nc2nnc(-c3ccc(N4CCOCC4)c([N+](=O)[O-])c3)c3ccccc23)cc1 do in these assays?
Cav3 T inh: -0.024; DAT uptake mod: 1.7; Rev-RRE block: 0; EphB4 antag: -3

What do the screens show for `O=C(Nc1nc2ccccc2s1)C1CC(=O)N(c2ccccc2)C1` (stereo unspecified)?
Cav3 T inh: -5.1*; DAT uptake mod: 0.65; Rev-RRE block: 2; EphB4 antag: -9

Results for CN(C)S(=O)(=O)N(CC(=O)Nc1ccc2ccccc2c1)c1ccccc1 ?
Cav3 T inh: -9.5*; DAT uptake mod: 0.39; Rev-RRE block: 7; EphB4 antag: 4

What do the screens show for `COc1ccc(Cn2c(CCC(=O)Nc3ccc(C)c(C)c3)nc3cccnc32)cc1`?
Cav3 T inh: -3.5*; DAT uptake mod: -0.31; Rev-RRE block: -2; EphB4 antag: -4
